Assay results from ChEMBL document CHEMBL3259660, “Haloemodin as novel antibacterial agent inhibiting DNA gyrase and bacterial topoisomerase I” (J Med Chem, 2014).
Values after ≈ are worked out from the molar mass of the structure shown. Active and inactive are the calls of the source. The rule behind the calls is not given here.

Legend:
Staphylococcus aureus = assay: microbe, parasite or virus in culture; type: functional; conditions: ATCC 6538
Escherichia coli = assay: Antibacterial activity against Escherichia coli assessed as growth inhibition at <0.256 mg/ml by agar dilution assay; type: functional, organism-based
Pseudomonas aeruginosa = assay: Antibacterial activity against Pseudomonas aeruginosa ATCC 27853 assessed as growth inhibition by agar dilution assay; type: functional
Method in brief: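 Agar dilution MIC per CLSI (aerobic and anaerobic methods); compounds dissolved in DMSO, reference antibiotics in sterile water. MIC taken as lowest concentration with no visible growth; determined at least twice on separate days, higher value reported. Clinical isolate ranges summarized as MIC50/MIC90.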

Enterococcus faecium [1] = assay: Antibacterial activity against vancomycin-sensitive Enterococcus faecium assessed as growth inhibition by agar dilution assay; type: functional
[2] = Cytotoxicity against CHL cells assessed as cell viability after 24 hrs by MTT assay; type: cell-based, Cricetulus griseus; conditions: chinese hamster
Method in brief: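 CHL fibroblasts seeded at about 5 × 10^4 cells/mL, incubated overnight at 37 °C, 5% CO2, then exposed to compound at different concentrations for 24 h. Viability read by MTT, absorbance at 570 nm, relative to cells in medium alone (100%). Triplicate.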

[3] = Binding affinity to supercoiled pHOT-1 DNA assessed as unwinding of DNA helix by measuring shift of negative to positive supercoiled pHOT-1 at 10 to 150 uM treated 15 mins prior to human topoisomerase 1 addition for 30 mins by agarose gel electrophoresis
Enterococcus faecium [4] = assay: Antibacterial activity against vancomycin-resistant Enterococcus faecium assessed as growth inhibition by agar dilution assay; type: functional

Compound: Cc1cc(O)c2c(c1)C(=O)c1c(I)c(O)c(I)c(O)c1C2=O
- MIC (Staphylococcus aureus): 2 µg/mL (≈ 3.83 µM)
- growth inhibition (GI) (Escherichia coli): inactive
- MIC (Pseudomonas aeruginosa): > 256 µg/mL
- MIC (Enterococcus faecium [1]): 16 µg/mL (≈ 30.6 µM)
- IC90 at 24 h [2]: 256 µg/mL (≈ 490 µM)
- Activity [3]: inactive
- MIC (Enterococcus faecium [4]): 8 µg/mL (≈ 15.3 µM)
